Measurements published in ChEMBL document CHEMBL4513216, “Probing the Open Global Health Chemical Diversity Library for Multistage-Active Starting Points for Next-Generation Antimalarials” (ACS Infect Dis, 2020).

Test: Toxicity liver stage against HepG2, at 10uM
Format: cell-based
Set-up: test concentration 10 uM, cell line HepG2-A16-CD81EGFP
Conditions: human, HepG2-A16-CD81EGFP cells; read-out: INHIBITION
How it was run: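 Uninfected HepG2-A16-CD81EGFP cells, 3 × 10^3 per well, 1536-well, plated on prespotted compound at 10 μM final, parasite-free screening media added to match infected plates; puromycin 10 μM positive, DMSO 0.5% negative; run in parallel with 48 h PbLuc assay at 37 °C, 5% CO2; viability by CellTiter-Glo luminescence, normalized to controls.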

SMILES	cytotoxicity at 10 µM
C[C@H](NC(=O)N1CCC(Cc2ccccc2)CC1)C(=O)O	-1.65%
Cn1ccnc1CN1C(=O)CO[C@H]2CN(CCCc3ccccc3)C[C@H]21	4.22%
COc1ccc(C(=O)N2CC(=O)N(Cc3cccs3)CC(O)C2)cc1 (stereo not given)	4.43%
c1cncc(-c2ccc3c(c2)C2(CCNCC2)CC3)c1	4.59%
CCC1(CC)C(=O)NC(=O)N=C1Nc1ccc(C)cc1	-6.34%
O=C(N1CCCC1)N1CCn2c(nnc2C2CCCN2)C1 (stereo not given)	4.12%
COc1ccc(CN(C(=O)C2CCCO2)c2ccncc2)cc1 (stereo not given)	1.86%
Cc1ccc(CNC(=O)N(C)Cc2ccc([S+](C)[O-])cc2)s1 (stereo not given)	6.75%
CCn1cnnc1CNC(=O)N1CCOC(c2ccc(Cl)cc2)C1 (stereo not given)	4.13%
COc1ccc(CNCc2nnc3n2CC(C(F)(F)F)CC3)cc1 (stereo not given)	3.27%
Cc1nc2c(c(C)c1CC(=O)NC(C)c1ccccc1)c(=O)[nH]n2C (stereo not given)	-3.44%
CS(=O)(=O)CCN1CCC(=Cc2ccccc2)CC1	-2.99%
Cc1cc(CN(C)C(=O)CN2CCCCCC2=O)no1	7.41%
CN(C)S(=O)(=O)N1CCN(C(=O)OC(C)(C)C)CC12CCCCC2	3.36%
Cc1ccc(C(=O)N2C[C@@H]3OCCN(C(C)C)[C@@H]3C2)cn1	-81.7%
Cn1cc(CN2CCCC23CCN(S(C)(=O)=O)CC3)cn1	-82.1%
COc1c(F)cc(-c2cccc3c2OC(CN)C3)cc1F (stereo not given)	-53.7%
CCN(CC)c1ncccc1CNCc1ccc(-c2ccn[nH]2)s1	6.43%
CN(CCc1ccccn1)C(=O)CCC1CCCN(c2cnccn2)C1 (stereo not given)	4.13%
CNC(=O)[C@@H]1C[C@@H](N)CN1C1CCN(Cc2ccccn2)CC1	-53.5%
O=C(c1ccc(C2CCCN2)s1)N1CCN(C(=O)N2CCOCC2)CC1 (stereo not given)	0.106%
CCOc1ccccc1C(C(=O)O)N(C)Cc1cc(C)[nH]n1 (stereo not given)	9.34%
COc1c(F)cccc1C(=O)N(C)Cc1nc(-c2ccccn2)no1	-1.51%

SMILES	cytotoxicity at 10 µM
CN(CCN1CCCCCC1)c1nccc(N2CCC(O)C2)n1 (stereo not given)	5.27%
CCCOC1CCCN(Cc2nc(-c3ccc(F)cc3F)oc2C)C1 (stereo not given)	-51.1%
CCNc1ncc(C)c(-c2cnn(C)c2)n1	-3.73%
CC(C)N1CCC(C(=O)N[C@H](C(=O)O)c2cccc(F)c2F)CC1	2.59%
O=c1[nH]c(-c2ccc(F)c(F)c2)nc2c1CCNC2	2.06%
CCc1nc(NCCc2nc(C)c(C)s2)c2cnn(C)c2n1	6.31%
Cc1cccnc1CN(C)C(C(=O)O)c1ccc(C(C)(C)C#N)cc1 (stereo not given)	0.566%
CN(CCCC1CCCC1)C(=O)c1cc(CN2CCC(O)CC2)on1	5.21%
CCN(CC1CCOCC1)C(=O)Cn1cccc(C(F)(F)F)c1=O	-10.2%
Cc1cc(N2CCC3(CCC(=O)N(CCO)C3)CC2)nc(N(C)C)n1	-4.78%
O=C(CCn1cc(Cl)cn1)N1CCN(CC2CC2)[C@@H]2CS(=O)(=O)C[C@@H]21	2.28%
CC(=O)NC(CC(=O)Nc1ccc(C)cn1)c1ccccc1 (stereo not given)	-12.5%
COCCCNC(=O)CN1CCC(N2CCN(C)C2=O)CC1	-2.54%
O=C(CN1CCCC1Cn1cncn1)NCCC1=CCCCC1 (stereo not given)	-16.5%
COc1c(C)cnc(CN2CCCC2Cn2nc(C)nc2C)c1C (stereo not given)	-3.21%
c1cnc(-c2nc(CN3CCCC3Cn3cncn3)cs2)nc1 (stereo not given)	-9.77%
Cc1ccc(C(=O)N2CCN(Cc3ccccc3)CC2)n1C	-1.28%
Cc1csc(C2CCCN(C(=O)c3cccc4c3OCO4)C2)n1 (stereo not given)	-4.11%
CC[C@H]1N(CC2CCOCC2)CCC[C@]12CCC(=O)N2	8.71%
Cc1cc(CN2C[C@@H]3CCCO[C@@H]3[C@H](Nc3ccccn3)C2)no1	-4.72%
COc1ccccc1NCc1cscn1	-0.358%
Cc1noc(C)c1CNCC1(COc2cccnc2)C[C@@H](O)[C@@H](O)C1 (stereo not given in full)	-2.36%
